Results published in ChEMBL document CHEMBL1255352, “Polyclonal population structure of Streptococcus pneumoniae isolates in Spain carrying mef and mef plus erm(B)” (2008).
In brackets after ≈: the same amount, converted by molar mass.

Experiments:
[1] = tested on: Streptococcus pneumoniae; test: Antibacterial activity against mef and erm(B) positive Streptococcus pneumoniae isolates by broth microdilution method; assay type: functional
Summary of the method: (§1)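 Broth microdilution MICs per CLSI guidelines. Agents tested were penicillin G, cefotaxime, erythromycin, clindamycin, telithromycin, tetracycline and levofloxacin. Plates were incubated at 35°C in ambient air. S. pneumoniae ATCC 49619 served as the reference strain in each run.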

[2] = tested on: Streptococcus pneumoniae; test: Antibacterial activity against mef-positive Streptococcus pneumoniae isolates by broth microdilution method; assay type: functional; summary of the method: as §1
[3] = tested on: Streptococcus pneumoniae; test: Antibacterial activity against mef(E)-positive Streptococcus pneumoniae isolate Spain 9V-3 by broth microdilution method; assay type: functional; summary of the method: as §1
[4] = tested on: Streptococcus pneumoniae; test: Antibacterial activity against erm(B) and mef(E)-positive Streptococcus pneumoniae isolate Sweden 15A-25 by broth microdilution method; assay type: functional
Summary of the method: (§2)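 MICs by broth microdilution following CLSI guidelines, incubated at 35°C in ambient air. S. pneumoniae ATCC 49619 served as reference strain in each run. CLSI breakpoints applied. Isolates typed for mef(A)/mef(E) by PCR and by MLST.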

[5] = tested on: Streptococcus pneumoniae; test: Antibacterial activity against erm(B) and mef(E)-positive Streptococcus pneumoniae isolate Spain 6B by broth microdilution method; assay type: functional; summary of the method: as §2
[6] = tested on: Streptococcus pneumoniae; test: Antibacterial activity against mef-positive Streptococcus pneumoniae isolates assessed as resistance incidence by broth microdilution method; assay type: functional
Summary of the method: (§3)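 Clinical isolates were tested by CLSI broth microdilution against penicillin G, cefotaxime, erythromycin, clindamycin, telithromycin, tetracycline and levofloxacin, incubated at 35°C in ambient air, with ATCC 49619 as the control in each run. Isolates were classed as resistant using CLSI breakpoints.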

[7] = tested on: Streptococcus pneumoniae; test: Antibacterial activity against mef and erm(B) positive Streptococcus pneumoniae isolates assessed as resistance incidence by broth microdilution method; assay type: functional; summary of the method: as §3
[8] = tested on: Streptococcus pneumoniae; test: Antibacterial activity against erm(B) and mef(E)-positive Streptococcus pneumoniae isolate CC-6B by broth microdilution method

SMILES | MIC50 [1] [µg/mL] | MIC90 [1] [µg/mL] | MIC50 [2] [µg/mL] | MIC90 [2] [µg/mL] | MIC [3] [µg/mL] | MIC [4] [µg/mL] | MIC [5] [µg/mL] | Activity [6] [%] | Activity [7] [%] | MIC [8] [µg/mL]
CN(C)[C@@H]1C(O)=C(C(N)=O)C(=O)[C@@]2(O)C(O)=C3C(=O)c4c(O)cccc4[C@@](C)(O)[C@H]3C[C@@H]12 [TETRACYCLINE] | 16 (≈ 36 µM) | > 32 | 1 (≈ 2.25 µM) | 4 (≈ 9 µM) | 0.5 (≈ 1.13 µM) | ≥ 64 | ≥ 64 | 13.3 | 55.5 | 4 (≈ 9 µM)
CO/N=C(\C(=O)N[C@@H]1C(=O)N2C(C(=O)O)=C(COC(C)=O)CS[C@H]12)c1csc(N)n1 [CEFOTAXIME] | 0.5 (≈ 1.1 µM) | 2 (≈ 4.39 µM) | 0.01 (≈ 0.022 µM) | 0.25 (≈ 0.549 µM) | 0.06 (≈ 0.132 µM) | 0.06 (≈ 0.132 µM) | 1 (≈ 2.2 µM) | 17.7 | 4.4 | 0.12 (≈ 0.263 µM)
C[C@H]1COc2c(N3CCN(C)CC3)c(F)cc3c(=O)c(C(=O)O)cn1c23.C[C@H]1COc2c(N3CCN(C)CC3)c(F)cc3c(=O)c(C(=O)O)cn1c23.O [LEVOFLOXACIN] | 1 | 1 | 1 | 1 |  |  |  |  |  | 
CC[C@H]1OC(=O)[C@H](C)[C@@H](O[C@H]2C[C@@](C)(OC)[C@@H](O)[C@H](C)O2)[C@H](C)[C@@H](O[C@@H]2O[C@H](C)C[C@H](N(C)C)[C@H]2O)[C@](C)(O)C[C@@H](C)C(=O)[C@H](C)[C@@H](O)[C@]1(C)O [ERYTHROMYCIN] | 64 (≈ 87.2 µM) | > 64 | 4 (≈ 5.45 µM) | 16 (≈ 21.8 µM) | 0.5 (≈ 0.681 µM) | ≥ 64 | ≥ 64 |  |  | 32 (≈ 43.6 µM)
CCC[C@@H]1C[C@@H](C(=O)N[C@@H]([C@H]2O[C@H](SC)[C@H](O)[C@@H](O)[C@H]2O)[C@H](C)Cl)N(C)C1 [CLINDAMYCIN] | 64 (≈ 151 µM) | > 64 | 0.03 (≈ 0.0706 µM) | 0.25 (≈ 0.588 µM) | 0.03 (≈ 0.0706 µM) | ≥ 64 | ≥ 64 | 0 | 62.2 | 32 (≈ 75.3 µM)
CC1(C)S[C@@H]2[C@H](NC(=O)Cc3ccccc3)C(=O)N2[C@H]1C(=O)O [PENICILLIN G] | 1 (≈ 2.99 µM) | 4 (≈ 12 µM) | 0.03 (≈ 0.0897 µM) | 1 (≈ 2.99 µM) | 0.12 (≈ 0.359 µM) | 0.12 (≈ 0.359 µM) | 4 (≈ 12 µM) | 35.5 | 46.7 | 0.12 (≈ 0.359 µM)
CC[C@H]1OC(=O)[C@H](C)C(=O)[C@H](C)[C@@H](O[C@@H]2O[C@H](C)C[C@H](N(C)C)[C@H]2O)[C@](C)(OC)C[C@@H](C)C(=O)[C@H](C)[C@H]2N(CCCCn3cnc(-c4cccnc4)c3)C(=O)O[C@]12C [TELITHROMYCIN] | 0.06 (≈ 0.0739 µM) | 0.25 (≈ 0.308 µM) | 0.12 (≈ 0.148 µM) | 0.5 (≈ 0.616 µM) | 0.05 (≈ 0.0616 µM) | 0.008 (≈ 0.00985 µM) | 0.08 (≈ 0.0985 µM) |  |  | < 0.01
